Experimental data published in ChEMBL document CHEMBL4251630, “Hydroxymethyl bioisosteres of phenolic GluN2B-selective NMDA receptor antagonists: Design, synthesis and pharmacological evaluation” (Eur J Med Chem, 2018).

Experiments:
[1] = biological target: T1, Glutamate receptor ionotropic, NMDA 2B (Homo sapiens, UniProt Q13224); experiment: Displacement of [3H]Ifenprodil from GluN2B receptor (unknown origin) expressed in mouse L(tk-) cell membranes incubated for 120 mins measured for 5 mins by scintillation counting method
[2] = organism: Sus scrofa; experiment: Displacement of [3H]-(+)-MK-801 from NMDA receptor PCP binding site in pig brain cortex membranes at 1 uM incubated for 120 mins measured for 5 mins by scintillation counting method relative to control; type: cell membranes
Method in brief: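 Pig brain cortex membranes, about 100 µg protein, with 2 nM [3H]-(+)-MK-801 in 5 mM TRIS/1 mM EDTA, pH 7.5, at rt for 120 min. Test compound at 1 µM, in duplicate. Non-specific binding defined with 10 µM unlabeled (+)-MK-801. Filtration on polyethylenimine-soaked filtermats, then [3H] scintillation counting for 5 min per well. Value given as % inhibition of radioligand binding.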

[3] = biological target: Sigma non-opioid intracellular receptor 1 (Cavia porcellus, UniProt Q60492); experiment: Displacement of [3H]-(+)-pentazocine from sigma-1 receptor in guinea pig brain cortex membranes incubated for 120 mins measured for 5 mins by scintillation counting method; type: cell membranes
[4] = biological target: T2, Sigma intracellular receptor 2 (Rattus norvegicus, UniProt Q5U3Y7); experiment: Displacement of [3H]-di-o-tolylguanidine from sigma-2 receptor in rat liver membranes incubated for 120 mins measured for 5 mins by scintillation counting method; type: cell membranes, Membrane
T2 sequence (Q5U3Y7 whole entry): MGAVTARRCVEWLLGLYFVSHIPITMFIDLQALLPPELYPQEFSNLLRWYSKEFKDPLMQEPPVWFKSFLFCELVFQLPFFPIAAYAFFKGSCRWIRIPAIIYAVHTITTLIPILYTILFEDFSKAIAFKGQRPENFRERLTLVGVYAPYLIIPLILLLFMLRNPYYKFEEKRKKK

[5] = Selectivity ratio of Ki for sigma-1 receptor in guinea pig brain cortex membranes to Ki for GluN2B receptor (unknown origin) expressed in mouse L(tk-) cell membranes; type: cell-based
[6] = Selectivity ratio of Ki for sigma-2 receptor in rat liver membranes to Ki for GluN2B receptor (unknown origin) expressed in mouse L(tk-) cell membranes; type: cell-based
[7] = (§1) Antagonist activity at GluN2B/GluN1a receptor (unknown origin) expressed in mouse L(tk-) cells assessed as cytoprotection against glycine/(S)-glutamate-induced cell death preincubated for 30 mins followed by glycine/(S)-glutamate addition measured after 6 hrs by LDH assay; type: cell-based; conditions: Homo sapiens, LTK
Method in brief: (§2)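 L(tk-) cells co-expressing GluN1a/GluN2B (1:5), dexamethasone-induced. Wells blocked with DMEM/1 % BSA. Cells preincubated with test compound at 5 concentrations (e.g. 4 x 10-5 to 10-9 mol/L), in at least triplicate, 30 min at 37 °C. Glutamate/glycine (20 µM each, solution) then added for 6 h at 37 °C. Supernatant LDH measured by diaphorase/lactate/NAD+/INT mix, 45 min at 37 °C, absorbance 485 nm. (S)-ketamine 4 x 10-5 mol/L was the positive control.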

[8] = organism: Homo sapiens; experiment: as §1; type: cell-based; method in brief: as §2
[9] = biological target: T1, Glutamate receptor ionotropic, NMDA 2B; experiment: Displacement of [3H]Ifenprodil from GluN2B receptor (unknown origin) expressed in mouse L(tk-) cell membranes
Method in brief: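 Dexamethasone-induced (4 µM, with 4 µM ketamine, 24 h) GluN1a/GluN2B L(tk-) cell membranes, about 20 µg protein. […] Filtration and 5-min [3H] counting. Ki by Cheng-Prusoff (Kd 7.6 nM). Mean ± SEM of three experiments, or a single run for weak binders.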

Sequence of Sigma non-opioid intracellular receptor 1 (Q60492 whole entry): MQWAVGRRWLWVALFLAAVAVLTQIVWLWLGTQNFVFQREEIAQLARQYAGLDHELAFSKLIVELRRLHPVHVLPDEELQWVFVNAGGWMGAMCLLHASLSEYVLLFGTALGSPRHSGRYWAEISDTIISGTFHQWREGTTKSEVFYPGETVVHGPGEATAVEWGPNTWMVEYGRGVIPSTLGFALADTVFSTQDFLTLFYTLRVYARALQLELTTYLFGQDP
T1 sequence (Q13224 whole entry): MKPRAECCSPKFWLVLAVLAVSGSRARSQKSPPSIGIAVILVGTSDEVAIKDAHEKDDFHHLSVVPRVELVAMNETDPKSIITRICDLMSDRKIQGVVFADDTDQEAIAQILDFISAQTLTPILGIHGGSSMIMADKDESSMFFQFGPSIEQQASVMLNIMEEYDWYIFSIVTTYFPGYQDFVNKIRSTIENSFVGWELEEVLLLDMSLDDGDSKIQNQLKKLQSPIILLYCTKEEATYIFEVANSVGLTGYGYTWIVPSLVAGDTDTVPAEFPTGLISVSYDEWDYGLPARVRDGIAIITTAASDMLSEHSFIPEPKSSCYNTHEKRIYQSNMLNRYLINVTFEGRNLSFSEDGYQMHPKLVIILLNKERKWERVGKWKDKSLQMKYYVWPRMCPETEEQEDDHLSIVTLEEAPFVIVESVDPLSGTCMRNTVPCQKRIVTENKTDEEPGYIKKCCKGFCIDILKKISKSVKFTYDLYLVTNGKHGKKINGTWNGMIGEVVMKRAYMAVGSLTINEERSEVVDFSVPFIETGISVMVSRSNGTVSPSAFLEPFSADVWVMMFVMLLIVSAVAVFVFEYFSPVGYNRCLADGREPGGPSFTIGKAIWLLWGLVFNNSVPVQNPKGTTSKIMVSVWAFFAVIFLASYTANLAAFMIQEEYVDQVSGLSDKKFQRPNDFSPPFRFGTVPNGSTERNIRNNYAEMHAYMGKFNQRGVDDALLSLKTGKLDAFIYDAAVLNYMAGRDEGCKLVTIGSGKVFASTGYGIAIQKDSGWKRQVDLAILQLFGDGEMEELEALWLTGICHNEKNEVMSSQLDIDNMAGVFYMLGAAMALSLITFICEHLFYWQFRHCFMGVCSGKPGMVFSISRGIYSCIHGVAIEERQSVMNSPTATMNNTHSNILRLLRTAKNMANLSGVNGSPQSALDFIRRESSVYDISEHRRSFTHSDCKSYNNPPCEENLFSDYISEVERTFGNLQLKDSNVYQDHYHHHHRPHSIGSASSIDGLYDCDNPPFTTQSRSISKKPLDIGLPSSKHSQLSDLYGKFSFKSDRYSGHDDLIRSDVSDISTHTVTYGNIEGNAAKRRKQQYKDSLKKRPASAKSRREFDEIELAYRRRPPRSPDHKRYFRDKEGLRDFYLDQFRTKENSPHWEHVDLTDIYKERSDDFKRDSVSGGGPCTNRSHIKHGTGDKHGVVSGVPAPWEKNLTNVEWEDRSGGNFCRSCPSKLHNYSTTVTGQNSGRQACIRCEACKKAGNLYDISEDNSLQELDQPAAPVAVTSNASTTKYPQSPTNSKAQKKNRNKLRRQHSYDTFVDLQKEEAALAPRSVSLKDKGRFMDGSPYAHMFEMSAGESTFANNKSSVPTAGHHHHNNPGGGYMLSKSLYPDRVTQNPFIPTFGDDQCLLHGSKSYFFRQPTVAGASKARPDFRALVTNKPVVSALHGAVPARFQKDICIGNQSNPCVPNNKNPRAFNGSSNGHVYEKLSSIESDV

SMILES | Ki [1] [µM] | inhibition [2] [%] | Ki [3] [µM] | Ki [4] [µM] | Ratio Ki [5] | Ratio Ki [6] | IC50 [7] [µM] | inhibition [8] | Ki [9] [µM]
OCc1ccc2c(c1)CCC(NCCCc1ccccc1)CC2 (stereo not drawn) | 0.101 | 0 | 0.565 | 0.592 | 5 to 6 | 5 to 6 | 5.2 | Dose-dependent effect | –
Oc1ccc2c(c1)CCC(NCCCc1ccccc1)CC2 (stereo not drawn) | – | 0 | 0.123 | 0.032 | – | – | 25 | – | 0.028
COc1ccc2c(c1)CC[C@@H](NCCCc1ccccc1)C[C@H]2O (relative stereo) | – | – | – | – | – | – | – | – | 0.016
CC(C(O)c1ccc(O)cc1)N1CCC(Cc2ccccc2)CC1 (stereo not drawn) [IFENPRODIL] | – | – | – | – | – | – | 0.59 | – | –
C[C@@H](CN1CCC(Cc2ccccc2)CC1)[C@@H](O)c1ccc(O)cc1 | 0.173 | – | – | – | – | – | 0.018 | – | –
Oc1ccc2c(c1)CCC(NCCCCc1ccccc1)CC2 (stereo not drawn) | – | 25 | 0.211 | 0.096 | – | – | 3 | – | 0.021
OCc1ccc2c(c1)CCC(NCCCCc1ccccc1)CC2 (stereo not drawn) | 0.186 | 0 | 0.041 | 0.271 | 4 | – | > 100 | – | –
